Reference: ChEMBL document CHEMBL1671683, “Activity of linezolid in an in vitro pharmacokinetic-pharmacodynamic model using different dosages and Staphylococcus aureus and Enterococcus faecalis strains with and without a hypermutator phenotype” (Antimicrob Agents Chemother, 2010)

Assays:
Enterococcus faecalis [1] = assay: Bactericidal activity against 48 hrs peripheral compartment culture samples of Enterococcus faecalis Ef1497 MutM3 in two-compartment pharmacokinetic/pharmacodynamic model assessed as effect on bacterial count at 200 mg, bid administered as 0.5 hr infusion; type: functional
How it was run: (§1)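 An 18-h culture concentrated 50-fold was injected into the peripheral compartment 3 h pre-sampling (~10^8 CFU/ml E. faecalis, 10^9 S. aureus). Counts came from dilution plating (detection limit 2–3 log10 CFU/ml), expressed as Δlog CFU/ml from treatment start. Run in duplicate.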

Enterococcus faecalis [2] = assay: Bactericidal activity against 2 hrs peripheral compartment culture samples of Enterococcus faecalis ATCC 29212 in two-compartment pharmacokinetic/pharmacodynamic model assessed as effect on bacterial count at 600 mg, bid administered as 0.5 hr infusion; type: functional; how it was run: as §1
Enterococcus faecalis [3] = assay: Bactericidal activity against 12.5 hrs peripheral compartment culture samples of Enterococcus faecalis ATCC 29212 in two-compartment pharmacokinetic/pharmacodynamic model assessed as effect on bacterial count at 600 mg, bid administered as 0.5 hr infusion; type: functional; how it was run: as §1
Staphylococcus aureus [4] = assay: Bactericidal activity against 24 hrs peripheral compartment culture samples of Staphylococcus aureus RN4220 MutS2 in two-compartment pharmacokinetic/pharmacodynamic model assessed as effect on bacterial count at 600 mg, bid administered as 0.5 hr infusion; type: functional; how it was run: as §1
Enterococcus faecalis [5] = assay: Bactericidal activity against 12 hrs peripheral compartment culture samples of Enterococcus faecalis ATCC 29212 in two-compartment pharmacokinetic/pharmacodynamic model assessed as effect on bacterial count at 600 mg, bid administered as 0.5 hr infusion; type: functional
How it was run: (§2)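 Two-compartment hollow-fibre model in cation-adjusted, protein-free MH broth, 37°C. Linezolid given as simulated 0.5-h infusion twice daily. Inoculum grown 18 h, concentrated 50-fold and placed in the peripheral compartment 3 h before t0. Peripheral samples at set times counted by dilution plating. First 10-fold dilution not plated, limiting detection to 2–3 log10 CFU/ml. Δlog CFU/ml taken from t0 count. Duplicates.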

Enterococcus faecalis [6] = assay: AUBC (0 to 24 hrs) in Enterococcus faecalis Ef1497 in two-compartment pharmacokinetic/pharmacodynamic model at 800 mg, bid administered as 0.5 hr infusion for 2 days; type: functional
How it was run: (§3)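 Hollow-fibre two-compartment model in cation-adjusted, protein-free MH broth at 37°C. Human total-plasma linezolid profile simulated as 0.5-h infusion every 12 h for 48 h. Concentrated 18-h culture injected into the peripheral compartment 3 h before first sample, giving about 10^8 (E. faecalis) or 10^9 (S. aureus) CFU/ml. Viable counts by dilution plating over 0–24 h. Area indices calculated versus growth control curve. Duplicate runs.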

Enterococcus faecalis [7] = assay: Bactericidal activity against 14 hrs peripheral compartment culture samples of Enterococcus faecalis Ef1497 MutM3 in two-compartment pharmacokinetic/pharmacodynamic model assessed as effect on bacterial count at 200 mg, bid administered as 0.5 hr infusion; type: functional; how it was run: as §1
Staphylococcus aureus [8] = assay: Bactericidal activity against 48 hrs peripheral compartment culture samples of Staphylococcus aureus RN4220 MutS2 in two-compartment pharmacokinetic/pharmacodynamic model assessed as effect on bacterial count at 600 mg, bid administered as 0.5 hr infusion; type: functional; how it was run: as §1
[9] = Apparent volume of distribution in two-compartment pharmacokinetic/pharmacodynamic model at 400 mg, bid administered as 0.5 hrs infusion; type: ADME, organism-based; conditions: iv
[10] = Tmax in two-compartment pharmacokinetic/pharmacodynamic model at 200 mg, bid administered as 0.5 hr infusion over 24 hrs; type: ADME, organism-based; conditions: iv
How it was run: (§4)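 Two-compartment in vitro hollow-fibre model in cation-adjusted, protein-free Mueller-Hinton broth at 37°C. Human total-plasma linezolid profile simulated as 0.5-h infusion every 12 h for 48 h, computer-controlled syringe pump into central compartment. […] Peripheral samples assayed by validated HPLC-UV (quantification limit 0.39 μg/ml). Tmax read directly from concentration-time profiles. Run in duplicate.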

Staphylococcus aureus [11] = assay: Bactericidal activity against 14 hrs peripheral compartment culture samples of Staphylococcus aureus RN4220 in two-compartment pharmacokinetic/pharmacodynamic model assessed as effect on bacterial count at 600 mg, bid administered as 0.5 hr infusion; type: functional; how it was run: as §1
Enterococcus faecalis [12] = assay: Bactericidal activity against 48 hrs peripheral compartment culture samples of Enterococcus faecalis Ef1497 in two-compartment pharmacokinetic/pharmacodynamic model assessed as effect on bacterial count at 800 mg, bid administered as 0.5 hr infusion; type: functional; how it was run: as §1
Enterococcus faecalis [13] = assay: Bactericidal activity against 12.5 hrs peripheral compartment culture samples of Enterococcus faecalis Ef1497 MutM3 in two-compartment pharmacokinetic/pharmacodynamic model assessed as effect on bacterial count at 200 mg, bid administered as 0.5 hr infusion; type: functional; how it was run: as §1
[14] = AUC in two-compartment pharmacokinetic/pharmacodynamic model at 200 mg, bid administered as 0.5 hrs infusion; type: ADME; conditions: iv
Enterococcus faecalis [15] = assay: AUBC (0 to 24 hrs) in Enterococcus faecalis ATCC 29212 in two-compartment pharmacokinetic/pharmacodynamic model at 600 mg, bid administered as 0.5 hr infusion for 2 days; type: functional; how it was run: as §3
Enterococcus faecalis [16] = assay: Bactericidal activity against 0.5 hrs peripheral compartment culture samples of Enterococcus faecalis ATCC 29212 in two-compartment pharmacokinetic/pharmacodynamic model assessed as effect on bacterial count at 600 mg, bid administered as 0.5 hr infusion; type: functional; how it was run: as §2
[17] = Tmax in two-compartment pharmacokinetic/pharmacodynamic model at 600 mg, bid administered as 0.5 hrs infusion; type: ADME, organism-based; conditions: iv; how it was run: as §4
Enterococcus faecalis [18] = assay: Bactericidal activity against 1 hr peripheral compartment culture samples of Enterococcus faecalis ATCC 29212 in two-compartment pharmacokinetic/pharmacodynamic model assessed as effect on bacterial count at 200 mg, bid administered as 0.5 hr infusion; type: functional; how it was run: as §2
[19] = AUC in healthy human at 600 mg, iv, bid administered as 0.5 hr infusion; type: ADME, organism-based; conditions: plasma
Enterococcus faecalis [20] = assay: T>MIC in Enterococcus faecalis ATCC 29212 in two-compartment pharmacokinetic/pharmacodynamic model at 200 mg, bid administered as 0.5 hr infusion for 2 days; type: functional
Enterococcus faecalis [21] = assay: Bactericidal activity against 1 hr peripheral compartment culture samples of Enterococcus faecalis Ef1497 in two-compartment pharmacokinetic/pharmacodynamic model assessed as effect on bacterial count at 600 mg, bid administered as 0.5 hr infusion; type: functional; how it was run: as §2
[22] = test system: Staphylococcus aureus subsp. aureus RN4220; assay: AUBC (0 to 24 hrs) in Staphylococcus aureus RN4220MutS2 in two-compartment pharmacokinetic/pharmacodynamic model at 600 mg, bid administered as 0.5 hr infusion for 2 days; type: functional; how it was run: as §3
Staphylococcus aureus [23] = assay: Bactericidal activity against 14 hrs peripheral compartment culture samples of Staphylococcus aureus RN4220 MutS2 in two-compartment pharmacokinetic/pharmacodynamic model assessed as effect on bacterial count at 600 mg, bid administered as 0.5 hr infusion; type: functional; how it was run: as §1
[24] = Residual concentration at the end of the administration interval in two-compartment pharmacokinetic/pharmacodynamic model at 800 mg, bid administered as 0.5 hr infusion over 24 hrs; type: ADME; conditions: in vivo, iv
Enterococcus faecalis [25] = assay: ABBC (0 to 24 hrs) in Enterococcus faecalis ATCC 29212 in two-compartment pharmacokinetic/pharmacodynamic model at 200 mg, bid administered as 0.5 hr infusion for 2 days; type: functional; how it was run: as §3
[26] = Apparent volume of distribution in two-compartment pharmacokinetic/pharmacodynamic model at 600 mg, bid administered as 0.5 hrs infusion; conditions: iv

Q: What does the source list for CC(=O)NC[C@H]1CN(c2ccc(N3CCOCC3)c(F)c2)C(=O)O1 [LINEZOLID]?
A: log10CFU/ml (Enterococcus faecalis [1]): 0.79; log10CFU/ml (Enterococcus faecalis [2]): -0.08; log10CFU/ml (Enterococcus faecalis [3]): 0.1; log10CFU/ml (Staphylococcus aureus [4]): 0.52; log10CFU/ml (Enterococcus faecalis [5]): 0.15; AUBC (Enterococcus faecalis [6]): 210.5 log10CFU/ml.hr; log10CFU/ml (Enterococcus faecalis [7]): 0.41; log10CFU/ml (Staphylococcus aureus [8]): 0.74; Vd [9]: 130 L; Tmax [10]: 30 min; log10CFU/ml (Staphylococcus aureus [11]): -0.24; log10CFU/ml (Enterococcus faecalis [12]): -1.16; log10CFU/ml (Enterococcus faecalis [13]): 0.23; AUC at 0.5 h [14]: 10100 ng·h/mL; AUBC (Enterococcus faecalis [15]): 217.8 log10CFU/ml.hr; log10CFU/ml (Enterococcus faecalis [16]): 0.04; Tmax [17]: 30 min; log10CFU/ml (Enterococcus faecalis [18]): 0.14; AUC at 0.5 h [19]: 88100 ng·h/mL; fT>MIC (Enterococcus faecalis [20]): 8.08%; log10CFU/ml (Enterococcus faecalis [21]): -0.05; AUBC [22]: 228.8 log10CFU/ml.hr; log10CFU/ml (Staphylococcus aureus [23]): -0.58; Drug uptake [24]: 1.42 µg/mL; ABBC (Enterococcus faecalis [25]): 5.11 log10CFU/ml.hr; Vd [26]: 115 L
